Test [1] concerns Mus musculus. As to the kind of experiment: (§1) In vivo efficacy against Pseudomonas aeruginosa 5007 in mouse protection test after subcutaneous administration. To be noted: sc. The test is classed as functional. In outline:
(§2)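 Mouse protection model: mice infected intravenously with 100-fold LD50 of the organism. Compound given by subcutaneous injection or oral gavage at 1 and 5 h after infection, over a dose range. Deaths tracked for 7 days post-inoculation. ED50 is the dose giving 50% survival of treated mice over the trial.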

For test [2], the system named is Staphylococcus aureus. Put plainly: In vitro antibacterial activity against gram-positive Staphylococcus aureus NCTC 10649M. The test is classed as functional. To be noted: Staphylococcus aureus, NCTC 10649; read-out: MIC. Put shortly: (§3)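 Agar dilution MIC determination following the National Committee for Clinical Laboratory Standards recommendations.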
The test system of test [3] is Pseudomonas aeruginosa. Put plainly: In vitro antibacterial activity against gram negative P. aeruginosa DPHP 5263. The test is classed as functional. To be noted: Pseudomonas aeruginosa, DPHP 5263; read-out: MIC. In outline:
as §3

Test [4] has as its system Pseudomonas aeruginosa. As to the kind of experiment: In vitro antibacterial activity against Gram-negative Pseudomonas aeruginosa 5007. To be noted: Pseudomonas aeruginosa; read-out: MIC. It counts as functional. Put shortly: as §3
In test [5] the test system is Escherichia coli. As to the kind of experiment: In vitro antibacterial activity against gram negative Escherichia coli KNK 437. It counts as functional. To be noted: Escherichia coli; read-out: MIC. Put shortly: as §3
For a further test, the system named is Enterococcus faecium. Put plainly: In vitro antibacterial activity against gram-positive Enterococcus faecium ATCC 8043. It counts as functional. As to conditions: Enterococcus faecium, ATCC 8043; read-out: MIC. Put shortly:
as §3

Test [6] has as its system Streptococcus pyogenes. As to the kind of experiment: In vitro antibacterial activity against gram positive Streptococcus pyogenes 930. The test is classed as functional. To be noted: Streptococcus pyogenes; read-out: MIC. Put shortly:
as §3

For test [7], the system named is Staphylococcus aureus. Put plainly: In vitro antibacterial activity against gram-positive Staphylococcus aureus 1775. It counts as functional. To be noted: Staphylococcus aureus; read-out: MIC. Put shortly: as §3
Test [8] deals with Burkholderia cepacia. Put plainly: In vitro antibacterial activity against gram negative Pseudomonas cepacia 2961. As to conditions: Burkholderia cepacia; read-out: MIC. It counts as functional. Put shortly:
as §3

Test [9] relates to Escherichia coli. Put plainly: In vivo efficacy against Escherichia coli JUHL in mouse protection test after subcutaneous administration. As to conditions: Escherichia coli, sc; read-out: ED50. The test is classed as functional. Put shortly:
as §2

Test [10] deals with Staphylococcus aureus. As to the kind of experiment: In vivo efficacy against Staphylococcus aureus NCTC 10649M in mouse. The test is classed as functional. As to conditions: Staphylococcus aureus; read-out: ED50. In outline:
as §2

The next test has as its system Streptococcus pneumoniae. As to the kind of experiment: In vivo efficacy against Streptococcus pneumoniae ATCC 6303 in mouse protection test after s.c. administration. The test is classed as functional. As to conditions: Streptococcus pneumoniae, sc; read-out: ED50. In outline: as §2
Test [11] concerns Burkholderia cepacia. As to the kind of experiment: In vitro antibacterial activity against Pseudomonas cepacia 2961 a ciprofloxacin resistant strain. It counts as functional. In outline: (§4)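 MIC by agar dilution following National Committee for Clinical Laboratory Standards recommendations. P. cepacia 2961 is a ciprofloxacin-resistant strain; S. pyogenes 930 is erythromycin-resistant.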

Test [12] has as its system Burkholderia cepacia. As to the kind of experiment: In vitro antibacterial activity against gram negative P. cepacia 2961.
Test [13] deals with Pseudomonas aeruginosa. The description is as §1. The test is classed as functional. As to conditions: Pseudomonas aeruginosa, sc; read-out: ED50. Put shortly:
as §2

Test [14] relates to Mus musculus. As to the kind of experiment: (§5) In vivo efficacy against Pseudomonas aeruginosa 5007 in mouse protection test after administration by oral gavage. It counts as functional. In outline:
as §2

The subject of test [15] is Mus musculus. Put plainly: In vivo efficacy against Streptococcus pneumoniae ATCC 6303 in mouse protection test after administration by oral gavage. The test is classed as functional. Put shortly: as §2
Test [16] deals with Staphylococcus aureus. As to the kind of experiment: In vivo efficacy against Staphylococcus aureus NCTC 10649M in mouse protection test after p.o. administration. The test is classed as functional. To be noted: Staphylococcus aureus, po; read-out: ED50. In outline:
as §2

In test [17] the test system is Mus musculus. As to the kind of experiment: In vivo efficacy against Escherichia coli JUHL in mouse protection test after administration by oral gavage. It counts as functional. In outline:
as §2

The subject of test [18] is Streptococcus pyogenes. As to the kind of experiment: In vitro antibacterial activity against Streptococcus pyogenes 930 an erythromycin-resistant. It counts as functional. Put shortly:
as §4

Test [19] has as its system Pseudomonas aeruginosa. The description is as §5. As to conditions: Pseudomonas aeruginosa, po; read-out: ED50. It counts as functional. Put shortly:
as §2

The test system of test [20] is Escherichia coli. As to the kind of experiment: In vivo efficacy against Escherichia coli JUHL in mouse protection test after p.o. administration. The test is classed as functional. As to conditions: Escherichia coli, po; read-out: ED50. In outline:
as §2

Test [21] concerns Mus musculus. As to the kind of experiment: n vivo efficacy against Streptococcus pneumoniae ATCC 6303 in mouse protection test after administration by oral gavage. It counts as functional. In outline: as §2
The subject of test [22] is Mus musculus. Put plainly: In vivo efficacy against Escherichia coli JUHL in mouse protection test after by oral gavage. It counts as functional. In outline:
as §2

Broadly, the ED50 is the dose at which the effect has come halfway, by size or by number of responders. The term MIC denotes the lowest concentration found to suppress growth.

Molecules are shown by their SMILES. ≈ marks a conversion by molar mass, not a printed value.

On to `Cc1c(N2CCC[C@H](NC3CC3)C2)c(F)cn2c(=O)c(C(=O)O)cc(C3CC3)c12`, for which the median effective dose (ED50) in the test on Mus musculus [1] was above 32 mg/kg; in the test with Escherichia coli [9], above 5 mg/kg; with Staphylococcus aureus [10], 0.8 mg/kg; with Streptococcus pneumoniae, 4.3 mg/kg. The minimal inhibitory concentration (MIC) with Staphylococcus aureus [2] turned out to be 0.01 µg/mL (≈ 0.025 µM); in the test on Pseudomonas aeruginosa [3] it was 3.1 µg/mL (≈ 7.76 µM); with Pseudomonas aeruginosa [4], 0.2 µg/mL (≈ 0.501 µM); in the test on Escherichia coli [5] it was 0.05 µg/mL (≈ 0.125 µM); with Enterococcus faecium, 0.1 µg/mL (≈ 0.25 µM); in the test with Streptococcus pyogenes [6], 0.02 µg/mL (≈ 0.0501 µM). In addition, the MIC in the test with Staphylococcus aureus [7] was 0.39 µg/mL (≈ 0.976 µM); in the test on Burkholderia cepacia [8], 0.78 µg/mL (≈ 1.95 µM).

In the case of `Cc1c(N2CCC3(CCCC3N)C2)c(F)cn2c(=O)c(C(=O)O)cc(C3CC3)c12` (stereo not given), the MIC with Staphylococcus aureus [2] came out at 0.05 µg/mL (≈ 0.125 µM); in the test on Pseudomonas aeruginosa [3], 6.2 µg/mL (≈ 15.5 µM); in the test with Escherichia coli [5], 0.2 µg/mL (≈ 0.501 µM); in the test on Enterococcus faecium it was 0.1 µg/mL (≈ 0.25 µM); in the test on Burkholderia cepacia [11], 3.1 µg/mL (≈ 7.76 µM); with Staphylococcus aureus [7], 0.78 µg/mL (≈ 1.95 µM). Besides, the MIC in the test with Burkholderia cepacia [12] stood at 0.78 µg/mL (≈ 1.95 µM).

Regarding `CCN[C@H]1CCN(c2c(F)cn3c(=O)c(C(=O)O)cc(C4CC4)c3c2C)C1`, the ED50 in the test on Pseudomonas aeruginosa [13] was above 8 mg/kg; with Mus musculus [14] it was above 50 mg/kg; in the test with Mus musculus [15], 7.9 mg/kg; in the test on Staphylococcus aureus [16], 7.7 mg/kg; in the test with Escherichia coli [9], 0.6 mg/kg; in the test with Mus musculus [17], 3 mg/kg. For the same molecule, the results for the median effective dose (ED50) in the test with Staphylococcus aureus [10] and in the test on Streptococcus pneumoniae were 1 mg/kg and 2.9 mg/kg, respectively. Also, the MIC was 0.05 µg/mL (≈ 0.134 µM) in the test on Staphylococcus aureus [2]; 6.2 µg/mL (≈ 16.6 µM) with Pseudomonas aeruginosa [3]; 0.39 µg/mL (≈ 1.04 µM) in the test on Pseudomonas aeruginosa [4]; 0.2 µg/mL (≈ 0.536 µM) with Escherichia coli [5]; 0.1 µg/mL (≈ 0.268 µM) with Enterococcus faecium; 0.1 µg/mL (≈ 0.268 µM) in the test with Streptococcus pyogenes [6]. For the same molecule, the minimal inhibitory concentration (MIC) in the test with Staphylococcus aureus [7] is 1.56 µg/mL (≈ 4.18 µM); with Burkholderia cepacia [8], 3.1 µg/mL (≈ 8.3 µM).

For the molecule `Cc1c(N2C[C@@H](C)[C@H](N)C2)c(F)cn2c(=O)c(C(=O)O)cc(C3CC3)c12`, the minimum inhibitory concentration (MIC) in the test on Staphylococcus aureus [2] was determined as 0.02 µg/mL (≈ 0.0556 µM); in the test on Pseudomonas aeruginosa [3] it was 1.56 µg/mL (≈ 4.34 µM); in the test with Pseudomonas aeruginosa [4] it was 0.2 µg/mL (≈ 0.556 µM); in the test on Escherichia coli [5] it was 0.05 µg/mL (≈ 0.139 µM); in the test with Enterococcus faecium, 0.05 µg/mL (≈ 0.139 µM); with Staphylococcus aureus [7] it was 0.78 µg/mL (≈ 2.17 µM). For the same molecule, the minimum inhibitory concentration (MIC) is 0.78 µg/mL (≈ 2.17 µM) in the test on Burkholderia cepacia [8] and 0.05 µg/mL (≈ 0.139 µM) against Streptococcus pyogenes [18].

For the molecule `Cc1c(N2CC[C@H](NCCF)C2)c(F)cn2c(=O)c(C(=O)O)cc(C3CC3)c12`, the 50% effective dose (ED50) in the test on Pseudomonas aeruginosa [13] is above 32 mg/kg; in the test on Pseudomonas aeruginosa [19] it was above 50 mg/kg; with Staphylococcus aureus [16], 7.5 mg/kg; with Escherichia coli [9] it was 4.9 mg/kg; in the test with Escherichia coli [20], 17.2 mg/kg; with Mus musculus [21] it was 9.9 mg/kg. Further, in the test on Staphylococcus aureus [10], the 50% effective dose (ED50) worked out at 1.1 mg/kg. The minimal inhibitory concentration (MIC) came out at 0.01 µg/mL (≈ 0.0255 µM) in the test with Staphylococcus aureus [2]; 12.5 µg/mL (≈ 31.9 µM) in the test on Pseudomonas aeruginosa [3]; 0.78 µg/mL (≈ 1.99 µM) in the test on Pseudomonas aeruginosa [4]; 0.2 µg/mL (≈ 0.511 µM) with Escherichia coli [5]; 0.1 µg/mL (≈ 0.255 µM) with Enterococcus faecium; 0.1 µg/mL (≈ 0.255 µM) in the test with Streptococcus pyogenes [6]. Further, the MIC in the test on Staphylococcus aureus [7] is 0.39 µg/mL (≈ 0.996 µM); in the test on Burkholderia cepacia [8], 3.1 µg/mL (≈ 7.92 µM).

Consider `COCCN[C@H]1CCN(c2c(F)cn3c(=O)c(C(=O)O)cc(C4CC4)c3c2C)C1`, for which the minimal inhibitory concentration (MIC) in the test with Staphylococcus aureus [2] was found to be 0.05 µg/mL (≈ 0.124 µM); in the test on Pseudomonas aeruginosa [3] it was 12.5 µg/mL (≈ 31 µM); in the test with Pseudomonas aeruginosa [4] it was 1.56 µg/mL (≈ 3.87 µM); in the test on Escherichia coli [5] it was 0.39 µg/mL (≈ 0.967 µM); in the test with Enterococcus faecium it was 0.39 µg/mL (≈ 0.967 µM); with Streptococcus pyogenes [6], 0.39 µg/mL (≈ 0.967 µM). The minimum inhibitory concentration (MIC) in the test on Staphylococcus aureus [7] stood at 1.56 µg/mL (≈ 3.87 µM); with Burkholderia cepacia [8] it was 0.78 µg/mL (≈ 1.93 µM). The ED50 in the test with Staphylococcus aureus [16] is 18.1 mg/kg; in the test on Escherichia coli [9], 2.5 mg/kg; in the test on Mus musculus [22], above 10 mg/kg; in the test on Staphylococcus aureus [10], 6.1 mg/kg.

For the origin of these results see ChEMBL document CHEMBL1132437, “Synthesis and antimicrobial activity of 4H-4-oxoquinolizine derivatives: consequences of structural modification at the C-8 position” (1999).
